From PubChem
In the library only some 1.1% were active in any assay of this set; here they are far more common.
MT1-MMP act inh – MT1-MMP (human) activation inhibition; P50281; HT1080 RFP-PRO-GFP cells, GFP/RFP ratio fluorescence, overnight; percent of plate control window, DMSO zero; GFP/RFP ratio change, % at 20 µM; 0.061% of 360,000 active; AID 651647;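 active = GFP/RFP ratio change of at least 30% with cell ATP level not reduced by more than half and red fluorescence within 50% of control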
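system = RFP-PRO-GFP reporter HT1080 cells | dosing = 20 µM single dose, 1% DMSO | timing = overnight cell settling, then overnight compound exposure, 37 °C, 5% CO2 | read-out basis = GFP/RFP fluorescence ratio | controls = DMSO and RFP-L50D-GFP cell wells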
Tb MetRS inh – Trypanosoma brucei MetRS inhibition | purified T. brucei MetRS, ATP depletion, Kinase-Glo luminescence | inhibition, % at 11.9 µM | 0.4% of 360,000 active | AID 624268;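 active = inhibition above a per-plate cutoff of the control wells' mean inhibition plus 3 SD, cut at about 5.5% in these data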;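 note: 0% = DMSO wells median and 100% = median of wells with control inhibitor compound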
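assay system = parasite MetRS enzyme | timing = 15 min preincubation, 2 h reaction, all 25 °C | evaluation = percent inhibition relative to median high and low control wells | medium = HEPES buffer containing pyrophosphatase, BSA, spermine, DTT | compound = single dose, 11.9 µM final nominal, 0.9% final DMSO | detection = Kinase-Glo luminescence, ATP depletion format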
GC-A act – GC-A (human) enzyme activation; P16066; HEK293 GC-A cells, cGMP TR-FRET, EC30 ANP; 0% at EC30 ANP, 100% saturating ANP; activation, % at 10 µM; 0.14% of 370,000 active; in the data active = activation above about 40%
SKN-1 block – C. elegans SKN-1 inhibition | AID 624304 | inhibition, % at 21.8 µM | 0.49% of 360,000 active | C. elegans VP596 Pgst-4::GFP/RFP ratio, acrylamide-induced, 24 h;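 active = interference check ratio from 0.5 to 1.5 plus GFP to RFP signal ratio inhibition reaching or exceeding a fixed threshold, cut at about 30% in these data, passing the limit was not always enough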
GC-B act – GC-B (human) receptor activation | HEK293-GC-B cells, CNP EC30, cGMP TR-FRET; 0% at EC30 CNP, 100% saturating CNP | activation, % at 10 µM | 0.11% of 370,000 active | AID 1920062;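 active = activation at 10 µM reaching about 35% in either raw or pattern-adjusted values, limit read from the data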
Target sequence (P20594 whole entry, looked up): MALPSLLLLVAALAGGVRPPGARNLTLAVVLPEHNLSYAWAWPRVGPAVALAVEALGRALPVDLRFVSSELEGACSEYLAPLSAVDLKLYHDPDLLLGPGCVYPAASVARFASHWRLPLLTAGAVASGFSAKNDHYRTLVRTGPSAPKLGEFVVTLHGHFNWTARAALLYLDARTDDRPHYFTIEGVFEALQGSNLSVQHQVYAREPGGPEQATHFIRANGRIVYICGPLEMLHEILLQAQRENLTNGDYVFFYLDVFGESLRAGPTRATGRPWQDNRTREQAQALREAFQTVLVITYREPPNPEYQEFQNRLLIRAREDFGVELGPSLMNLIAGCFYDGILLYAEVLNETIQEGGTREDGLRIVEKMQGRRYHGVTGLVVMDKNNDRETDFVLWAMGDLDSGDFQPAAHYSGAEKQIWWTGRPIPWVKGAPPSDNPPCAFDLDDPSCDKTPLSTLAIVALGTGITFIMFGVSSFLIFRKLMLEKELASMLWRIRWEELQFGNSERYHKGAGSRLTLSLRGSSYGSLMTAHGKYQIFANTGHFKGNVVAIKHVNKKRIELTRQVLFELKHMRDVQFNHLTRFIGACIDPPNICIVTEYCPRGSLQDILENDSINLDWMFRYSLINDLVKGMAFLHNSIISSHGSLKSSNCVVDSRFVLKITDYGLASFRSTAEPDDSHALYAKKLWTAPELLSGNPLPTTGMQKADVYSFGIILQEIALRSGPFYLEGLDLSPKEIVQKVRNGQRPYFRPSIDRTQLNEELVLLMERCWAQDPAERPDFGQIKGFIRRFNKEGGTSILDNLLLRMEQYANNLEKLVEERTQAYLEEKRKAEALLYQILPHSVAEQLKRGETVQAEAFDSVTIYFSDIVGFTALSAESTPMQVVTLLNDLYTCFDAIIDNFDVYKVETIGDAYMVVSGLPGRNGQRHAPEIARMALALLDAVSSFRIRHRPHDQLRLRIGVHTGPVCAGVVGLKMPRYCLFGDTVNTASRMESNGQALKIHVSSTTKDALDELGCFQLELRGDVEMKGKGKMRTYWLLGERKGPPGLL
A1 inh – inhibitors of the anti-apoptotic protein A1, read as caspase activation. 0.066% of 330,000 active. AID 2462. MEF A1-2A-BIM cells, Caspase-Glo 3/7 luminescence, 3 h; percent of clofoctol response, vehicle zero. caspase activation, % (no concentration beside the values);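 active = over half of replicate activation scores above 10%, or exactly half above 10 with the replicate mean above 10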
TbMetRS confirm – confirmation of Trypanosoma brucei MetRS inhibitors. T. brucei MetRS enzyme, luminescence (ATP depletion). shares compounds with Tb MetRS inh. 93% of 1,400 active. inhibition, % at 11.9 µM. AID 624412; in the data active = inhibition above about 7%
Jurkat tox – kills Jurkat cells in T. brucei MetRS counterscreen. shares compounds with Tb MetRS inh. Jurkat cells viability, ATP luminescence. inhibition, % at 8.3 µM. 12% of 1,400 active; in the data active = inhibition above about 15%;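 note: 0% = vehicle and 100% = reference inhibitor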
Tb MetRS inh FP – T. brucei MetRS inhibition, orthogonal assay; AID 651607; inhibition, % at 11.9 µM; purified T. brucei MetRS, fluorescence polarization; 44% of 1,400 active; shares compounds with Tb MetRS inh; in the data active = inhibition above about 17%;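 note: 0% = vehicle wells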
The depositor's hits bear a star; · = not tested or not shown.

SMILES	MT1-MMP act inh	Tb MetRS inh	GC-A act	SKN-1 block	GC-B act	A1 inh	TbMetRS confirm	Jurkat tox	Tb MetRS inh FP
O=C(Nc1ccc(Cl)c(Cl)c1)Nc1ccc(N2CCCC2)c(S(=O)(=O)Nc2ccccc2Cl)c1	-32.3	0.0	-3.6	10.2	2.7	-0.7	·	·	·
O=c1cc(/N=C/c2coc3cc(Br)ccc3c2=O)[nH]c(=S)[nH]1	-1.3	0.1	-3.9	-9.0	-5.0	0.9	·	·	·
c1ccc(-n2c(SCc3cccc4ccccc34)nnc2-c2ccccn2)cc1	·	·	-7.9	·	-12.5	·	·	·	·
COC(=O)c1sc(-c2ccc(Cl)cc2)cc1NC(=O)COCC(=O)O	1.0	38.3*	16.5	3.5	-7.5	0.4	37.0*	8.0	24.8*
CCOc1ccc(-n2c(SCC(=O)Nc3cc(C)on3)nnc2-c2c[nH]c3ccccc23)cc1	-3.5	0.8	-5.2	-1.7	-4.2	0.0	·	·	·
COc1cccc(/C(O)=C/c2nc3ccc(C(=O)NCCc4cccc(C)c4)cc3[nH]c2=O)c1	-23.1	7.4*	-1.7	-15.8	8.0	0.2	6.6*	15.1*	3.0
CC(=O)Oc1ccc2c(=O)c(/C=N/c3cc(=O)[nH]c(=S)[nH]3)coc2c1	-0.7	8.0*	3.9	9.0	0.3	1.1	13.4*	3.1	3.3
Cn1nc(C(F)(F)F)c2cc(C(=O)Nc3ccc(F)cc3)sc21	4.2	0.4	-3.5	16.7	-5.1	2.0	·	·	·
O=C(CCSc1ccc(Br)cc1)Nc1cccnc1	5.7	6.4*	0.9	6.0	-3.4	-0.1	10.8*	-3.0	4.4
CCOc1ccc(-n2c(SC/C=C/c3ccccc3)nnc2-c2ccco2)cc1	·	·	2.7	·	0.4	·	·	·	·
CC(C)C(=O)Nc1ccc2oc(-c3cc(F)c(F)cc3Cl)nc2c1	2.4	-0.1	9.8	-21.9	-8.5	-0.4	·	·	·
COc1ccc(OCC(O)CNC(=O)Nc2ccccc2)cc1 (stereo not drawn)	2.7	9.4*	-0.5	10.2	-0.3	1.1	21.1*	7.5	10.6
CN(Cc1ccccc1)S(=O)(=O)c1cccc(C(=O)OCc2ccc(C(F)(F)F)cc2)c1	·	·	1.7	·	5.3	·	·	·	·
O=C(c1cccs1)N1CC[C@H]2[C@H](CCCN2Cc2cc(F)cc(F)c2)C1	·	·	1.8	·	-2.8	·	·	·	·
COC(=O)[C@]12C[C@H](CC(=O)N3CCCCC3)C(=O)N(Cc3cccc4ccccc34)C1=C[C@H](C(C)(C)C)O[C@@H]2C	·	·	-3.0	·	2.2	·	·	·	·
COc1ccc(NC(=O)N(Cc2cc3cc(C)ccc3[nH]c2=O)CC2CCCO2)cc1 (stereo not drawn)	-3.6	11.6*	-6.0	-8.2	2.6	1.6	48.9*	12.5	17.5*
Cc1nn(-c2ccccc2)c2sc(C(=O)NC3CCCCCCC3)cc12	·	·	4.7	·	12.6	·	·	·	·
Nc1ncnc2c1ncn2C1O[C@H](CO)[C@@H](O)[C@@H]1O (stereo partly drawn)	-2.9	0.9	3.0	17.5	0.6	-0.6	·	·	·
C/C(CC(=O)Nc1ccc(Cl)c(C(F)(F)F)c1)=N\NC(=O)c1ccccc1O	-2.0	16.0*	-0.8	0.7	0.0	-0.9	92.7*	28.5*	91.2*
COc1ccc(-n2cc(CNCCCn3ccnc3)c(-c3cccc(F)c3)n2)cc1	3.1	15.9*	1.2	4.9	-4.8	1.5	5.1	3.6	4.3
Clc1ccc(CNc2ncnc3[nH]ncc23)cc1Cl	9.4	7.1*	-3.4	-2.2	-6.8	·	28.6*	-1.5	17.0*
COC(=O)C1=C[C@@H]([C@@H](C)[C@H](OC)c2ccccc2Br)[C@@H]2OCCC[C@H]12	·	·	0.2	·	-12.8	·	·	·	·
Cc1cc(C)cc(NC(=O)NCC(O)COc2ccc([N+](=O)[O-])cc2)c1 (stereo not drawn)	4.4	-0.2	-4.1	3.4	-2.1	0.0	·	·	·
Oc1ccc(Br)cc1CNc1cnc2ccccc2c1	0.9	10.8*	-37.9	-3.3	-5.1	0.4	15.4*	40.2*	0.5
S=C(NCCSCc1ccc(Cl)cc1)Nc1ccccc1	4.0	30.1*	-1.0	5.1	-0.8	-0.5	50.9*	5.4	49.5*
SMILES	MT1-MMP act inh	Tb MetRS inh	GC-A act	SKN-1 block	GC-B act	A1 inh	TbMetRS confirm	Jurkat tox	Tb MetRS inh FP
C=CCN1C(=O)[C@H](CC(=O)NCc2cccs2)[C@@]2(C(=O)OCC)CCCC=C12	·	·	-2.4	·	-1.0	·	·	·	·
COc1ccc(CCN2C(=S)N(C)C(=O)C2CC(=O)Nc2ccc(F)cc2)cc1 (stereo not drawn)	5.3	57.7*	-0.5	-1.4	2.4	-1.2	80.8*	5.5	50.8*
Nc1c(Cl)ncnc1Nc1ccc(C(=O)O)cc1	3.0	45.7*	-0.1	-12.2	1.2	·	73.9*	-7.0	46.3*
O=C(Cn1cnc(S(=O)(=O)N2CCCC2)c1)Nc1cccc(Br)c1	0.9	14.4*	9.1	-8.8	-1.5	-1.4	36.2*	1.0	15.2
Cc1ccc(NC(=O)CNc2cc(S(=O)(=O)N3CCOCC3)ccc2NCC2CCCO2)cc1F (stereo not drawn)	4.6	14.8*	0.3	-10.5	-6.1	-0.4	21.1*	-3.0	10.0
C=CCOc1c(Br)cc(C2NC(=O)NC(C)=C2C(C)=O)cc1OCC (stereo not drawn)	-4.8	7.0*	-2.5	-4.0	-3.6	0.3	14.8*	-7.2	6.9
O=c1c2ccc(F)cc2nc2sc(Nc3ccc4c(c3)CCC4)nn12	·	·	3.5	·	-7.1	·	·	·	·
O=C(CNC(=O)c1cccc(OC(F)F)c1)Nc1ccc(Cl)cc1	4.4	51.0*	-2.5	3.0	-1.3	0.0	69.8*	2.4	31.5*
COc1ccc(N2CCN(C(=O)CCCCn3c(=O)[nH]c4ccsc4c3=O)CC2)cc1	4.6	6.7*	-2.8	7.1	-5.3	1.5	12.6*	2.3	5.1
CC(C)NC(=O)COc1ccccc1C#N	0.3	0.3	2.8	-3.5	4.5	1.6	·	·	·
CC1=NNC(=O)/C1=C\c1cn(-c2ccccc2)nc1-c1ccc(F)cc1	-43.3	-0.6	·	10.8	·	·	·	·	·
